MrgX1 antag = blocks BAM8-22 activation of human MrgX1 receptor; MRGX1-HEK293 calcium flux, Fluo-4, BAM8-22 antagonism; active compounds read low; AID 588676; Q96LB2; B-score at 10 µM; 310,000 tested, 1.3% active;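 active = calcium-response B-score plate-corrected more than 3 library SD below zero, starting fluorescence within 5 deviations, no agonist response on first addition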;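 note: peak minus trough fluorescence over baseline after final BAM8-22 challenge near maximal dose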
Target sequence (Q96LB2 whole entry, looked up): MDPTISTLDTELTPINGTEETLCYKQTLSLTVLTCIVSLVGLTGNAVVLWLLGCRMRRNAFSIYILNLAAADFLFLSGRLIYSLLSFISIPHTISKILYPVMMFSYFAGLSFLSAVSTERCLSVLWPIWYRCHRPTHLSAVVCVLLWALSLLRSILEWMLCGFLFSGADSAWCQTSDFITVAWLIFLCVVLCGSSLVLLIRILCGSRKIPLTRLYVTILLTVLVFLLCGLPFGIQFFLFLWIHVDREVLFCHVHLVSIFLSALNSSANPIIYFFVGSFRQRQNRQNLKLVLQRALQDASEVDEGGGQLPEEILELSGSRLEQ
MrgX1 allo act = human MrgX1 positive allosteric modulation, primary screen | 310,000 tested, 0.63% active | B-score at 10 µM | MrgX1-HEK293, Fluo-4 calcium flux, FDSS; active compounds read high | Q96LB2 | AID 588675;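 active = plate-corrected calcium response at least 3 library SD above typical, normal starting fluorescence, not activating the receptor alone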;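 note: compound read alongside a low EC10 to EC30 dose of BAM8-22 agonist; peak minus trough fluorescence over baseline measured at the second addition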
RGS4 inh = human RGS4 inhibition. P49798. HEK293 M3R/RGS4 inducible, Fluo-4 calcium flux; active compounds read high; triggered by carbachol at its EC20. B-score at 10 µM. 310,000 tested, 0.45% active;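 active = B-score, a plate-corrected calcium signal, over three deviations above library mean, with baseline fluorescence within five deviations of library mean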;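 note: RGS4 expression induced by doxycycline in cells with stable M3 receptor; B-score is computed from the integrated fluorescence ratio over baseline after carbachol; higher B-score means a larger calcium signal and so more RGS4 inhibition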
Target sequence (P49798 whole entry, looked up): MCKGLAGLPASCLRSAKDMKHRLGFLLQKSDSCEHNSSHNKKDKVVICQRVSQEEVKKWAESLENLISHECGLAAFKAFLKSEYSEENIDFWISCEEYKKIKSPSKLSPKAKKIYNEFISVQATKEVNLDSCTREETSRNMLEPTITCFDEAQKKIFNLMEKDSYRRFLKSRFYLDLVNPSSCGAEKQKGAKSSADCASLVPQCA
RGS4 pot = RGS4 potentiation or activation; HEK293 M3R/inducible RGS4, carbachol calcium flux Fluo4; active compounds read low; B-score at 10 µM; 310,000 tested, 0.92% active; AID 463111;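 active = B-score of the integrated calcium signal more than 4 SD below the library mean, with starting fluorescence not abnormally high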;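 note: negative B-score means reduced calcium response which marks RGS4 activation or potentiation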
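Material: Inducible-RGS4 HEK293 cells carrying M3 receptor; also added: carbachol at ECmax as muscarinic agonist stimulus; incubation: compound preincubation 20 min at room temperature before agonist; signal: Fluo4-AM (2 µM) calcium-flux fluorescence, kinetic read; measure: integrated calcium ratio converted to B score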
MrgX1 agonist = activates human MrgX1 receptor signaling. Q96LB2. MrgX1-HEK293 cells, Fluo-4 calcium fluorescence, agonist mode; active compounds read high. B-score at 10 µM. 310,000 tested, 0.44% active. AID 588627;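 active = calcium response B-score plate-corrected fluorescence ratio at least 3 library SD, with starting fluorescence B-score inside 5 SD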
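times = overnight plating, then 30 min 37 °C plus 30 min room-temperature dye loading | assay system = stable human MrgX1 HEK293 cell line | input = fifteen thousand cells per well | signal = kinetic calcium dye fluorescence, Fluo-4 NW | dosing = compound delivered in addition one of three | read-out = B-scored fluorescence response ratio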
MrgX1 ag confirm = reconfirmed activator of human MrgX1 receptor signaling; shares compounds with MrgX1 agonist; 600 tested, 78% active; AID 602412; MrgX1-HEK293, Fluo-4 calcium fluorescence, FDSS; activation, % at 10 µM;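 active = calcium signal rise, corrected for plate position, at least 3 library SD high, with starting brightness within 5 such deviations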; note: reference of the scale not given here
HEK293 Ca flux = counter-screen for MrgX1 antagonists: effect in parental HEK293 cells; shares compounds with MrgX1 antag; Fluo-4 calcium fluorescence, FDSS; fluorescence ratio F(max-min)/F0 at 10 µM; 4,000 tested, 2% active; AID 624111;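 active = duplicate-averaged calcium fluorescence ratio at least three times the standard deviation of buffer wells, a nonspecific response in parental cells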
HEK293 Ca counter = MrgX1 allosteric activator counter-screen hit in parental HEK293 cells; shares compounds with MrgX1 antag; parental HEK293 calcium flux, Fluo-4 fluorescence ratio; active compounds read high; fluorescence ratio F(max-min)/F0 at 10 µM; 4,000 tested, 0.4% active; AID 624114;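 active = calcium fluorescence ratio, averaged over duplicates, at least 3 SD of the buffer-well ratio, meaning a nonspecific response in receptor-free cells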;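 note: untransfected parental HEK293 lacking MrgX1 used as counterscreen for MrgX1 allosteric activators; fluorescence change taken during the second addition on a kinetic imager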
HEK293 Ca cntr2 = activity in parental HEK293 cells lacking MrgX1 receptor; AID 624115; Fluo-4 calcium fluorescence (FDSS); active compounds read high; shares compounds with MrgX1 antag; fluorescence ratio F(max-min)/F0 at 10 µM; 4,000 tested, 8.7% active;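 active = calcium fluorescence ratio at least three times the spread of buffer wells, meaning a non-specific response in parental cells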
Starred values were filed as active, the others as inactive. Rows were chosen to be rich in hits. Some 3.5% of all compounds tested hit in one or more screens of this group.

Results for Cc1ccc(C(=O)NNC(=S)NC(=O)c2ccc(Cl)cc2)cc1 ?
MrgX1 antag: inactive; MrgX1 allo act: inactive; RGS4 inh: inactive; RGS4 pot: inactive; MrgX1 agonist: 132*; MrgX1 ag confirm: 747%*; HEK293 Ca flux: inactive; HEK293 Ca counter: inactive; HEK293 Ca cntr2: 138*

Results for O=C(Nc1cccnc1Cl)c1ccc(Cl)cc1 ?
MrgX1 antag: inactive; MrgX1 allo act: inactive; RGS4 inh: inactive; RGS4 pot: inactive; MrgX1 agonist: inactive

How did CCCCN1C(=O)C(=O)N(CC(=O)Nc2ccccc2C(=O)OCC)C1=O do in these assays?
MrgX1 antag: inactive; MrgX1 allo act: inactive; RGS4 inh: inactive; RGS4 pot: inactive; MrgX1 agonist: inactive

Results for Cc1cc(=O)[nH]c(SCC(=O)Nc2ccc(Br)cc2)c1C#N ?
MrgX1 antag: inactive; MrgX1 allo act: inactive; RGS4 inh: inactive; RGS4 pot: inactive; MrgX1 agonist: 72*; MrgX1 ag confirm: 375%*; HEK293 Ca flux: inactive; HEK293 Ca counter: inactive; HEK293 Ca cntr2: 84*

Results for Cn1c(-c2c(N)n(CCCc3ccccc3)c3nc4ccccc4nc23)nc2ccccc21 ?
RGS4 inh: inactive; RGS4 pot: inactive

What do the screens show for `COc1ccccc1NC(=O)/C(C#N)=C/c1ccncc1`?
MrgX1 antag: inactive; MrgX1 allo act: inactive; RGS4 inh: inactive; RGS4 pot: inactive; MrgX1 agonist: inactive

How did O=C(C1Cc2ccccc2CN1S(=O)(=O)c1ccc(F)cc1)N1CCCCC1 (stereo not given) do in these assays?
MrgX1 antag: inactive; MrgX1 allo act: inactive; RGS4 inh: inactive; RGS4 pot: inactive; MrgX1 agonist: 33*; MrgX1 ag confirm: 243%*; HEK293 Ca flux: inactive; HEK293 Ca counter: inactive; HEK293 Ca cntr2: 74*

Results for C/C(=N\NC(=O)c1c[nH]c2ccccc12)c1ccccn1 ?
MrgX1 antag: inactive; MrgX1 allo act: inactive; RGS4 inh: inactive; RGS4 pot: inactive; MrgX1 agonist: inactive

What do the screens show for `CC1(C)CN(c2cccc(Br)c2)C1=O`?
MrgX1 antag: inactive; MrgX1 allo act: inactive; RGS4 inh: inactive; RGS4 pot: inactive; MrgX1 agonist: inactive

Results for C=CCn1c(-c2cccc([N+](=O)[O-])c2)n[nH]c1=S ?
MrgX1 antag: inactive; MrgX1 allo act: inactive; RGS4 inh: inactive; RGS4 pot: inactive; MrgX1 agonist: inactive

Results for CCOC(=O)CSc1nc(-c2ccncc2)ccc1C#N ?
MrgX1 antag: inactive; MrgX1 allo act: inactive; RGS4 inh: inactive; RGS4 pot: inactive; MrgX1 agonist: 29*; MrgX1 ag confirm: 150%*; HEK293 Ca flux: inactive; HEK293 Ca counter: inactive; HEK293 Ca cntr2: inactive

What do the screens show for `O=C(N/N=C/c1cccc([N+](=O)[O-])c1O)C(O)(c1ccccc1)c1ccccc1`?
MrgX1 antag: inactive; MrgX1 allo act: inactive; RGS4 inh: inactive; RGS4 pot: inactive; MrgX1 agonist: 66*; MrgX1 ag confirm: 116%*; HEK293 Ca flux: inactive; HEK293 Ca counter: inactive; HEK293 Ca cntr2: inactive

How did Oc1ccc(CCc2n[nH]c(=S)n2-c2ccc(F)cc2)cc1 do in these assays?
MrgX1 antag: inactive; MrgX1 allo act: inactive; RGS4 inh: inactive; RGS4 pot: inactive; MrgX1 agonist: inactive

Results for CCC(c1n[nH]c(=S)n1-c1ccccc1)N(C)C (stereo not given) ?
MrgX1 antag: inactive; MrgX1 allo act: inactive; RGS4 inh: inactive; RGS4 pot: inactive; MrgX1 agonist: inactive

What do the screens show for `Nc1nc(Cl)nc(N(c2ccccc2)c2ccccc2)n1`?
MrgX1 antag: inactive; MrgX1 allo act: inactive; RGS4 inh: inactive; RGS4 pot: inactive; MrgX1 agonist: inactive

Results for Nc1nc2ccc(S(=O)(=O)N3CCCCC3)cc2s1 ?
MrgX1 antag: inactive; MrgX1 allo act: inactive; RGS4 inh: inactive; RGS4 pot: inactive; MrgX1 agonist: 43*; MrgX1 ag confirm: 256%*; HEK293 Ca flux: inactive; HEK293 Ca counter: inactive; HEK293 Ca cntr2: 53*

What do the screens show for `COc1ccc(-c2nnc(SCC(=O)c3ccc(C)o3)o2)cc1`?
RGS4 inh: inactive; RGS4 pot: inactive

Results for C=CCN1C(=O)C(CC(=O)NCC)SC1=Nc1ccccc1CC (stereo not given) ?
MrgX1 antag: inactive; MrgX1 allo act: inactive; RGS4 inh: inactive; RGS4 pot: inactive; MrgX1 agonist: inactive

How did O=C(CSc1nnc(NC(=O)C2CCC2)s1)NC1CC1 do in these assays?
MrgX1 antag: inactive; MrgX1 allo act: inactive; RGS4 inh: inactive; RGS4 pot: inactive; MrgX1 agonist: 40*; MrgX1 ag confirm: inactive; HEK293 Ca flux: inactive; HEK293 Ca counter: inactive; HEK293 Ca cntr2: inactive

How did CC(C)c1ccc(NC2(C#N)C(=O)Nc3ccccc32)cc1 (stereo not given) do in these assays?
MrgX1 antag: inactive; MrgX1 allo act: inactive; RGS4 inh: inactive; RGS4 pot: inactive; MrgX1 agonist: 39*; MrgX1 ag confirm: 191%*; HEK293 Ca flux: inactive; HEK293 Ca counter: inactive; HEK293 Ca cntr2: 49*

What do the screens show for `O=C(c1ccc2c(c1)OCCO2)N1CCN(c2ncc(C(F)(F)F)cc2Cl)CC1`?
MrgX1 antag: inactive; MrgX1 allo act: inactive; RGS4 inh: inactive; RGS4 pot: inactive; MrgX1 agonist: inactive

What do the screens show for `COC(=O)c1ccc(Cl)cc1N(Cc1c(F)cccc1Cl)S(C)(=O)=O`?
MrgX1 antag: inactive; MrgX1 allo act: inactive; RGS4 inh: inactive; RGS4 pot: inactive; MrgX1 agonist: 71*; MrgX1 ag confirm: 290%*; HEK293 Ca flux: inactive; HEK293 Ca counter: inactive; HEK293 Ca cntr2: 61*

How did CCN(Cc1ccccc1)C(=O)Cn1c(=O)n(CCC(=O)N2CCCCC2)c(=O)c2sccc21 do in these assays?
MrgX1 antag: inactive; MrgX1 allo act: inactive; RGS4 inh: inactive; RGS4 pot: inactive; MrgX1 agonist: inactive

High-throughput results: PubChem BioAssay, Johns Hopkins Ion Channel Center
